Usually IC50 stands for the concentration that gives 50% inhibition.

Calls of active or inactive are those of the source. No cut-off for these calls is given here. Some results are limits rather than exact numbers.

This is an account of results in ChEMBL document CHEMBL1141506, “Synthesis and cytotoxic activity of a new series of topoisomerase I inhibitors” (Bioorg Med Chem Lett, 2008).

In assay [1] the test system is NCI-H460. Kind of assay: Cytotoxicity against human NCI-H460 cells after 1 hr. The format is functional, cell-based. As to conditions: NCI-H460, 1 h. The procedure, abridged: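 Cells harvested at 72 h and counted by Coulter counter. IC50 is the concentration giving 50% less growth than untreated control, as mean of three assays.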
Assay [2] concerns the target T1, DNA topoisomerase 1 (Homo sapiens) (UniProt P11387).
T1 sequence (whole entry): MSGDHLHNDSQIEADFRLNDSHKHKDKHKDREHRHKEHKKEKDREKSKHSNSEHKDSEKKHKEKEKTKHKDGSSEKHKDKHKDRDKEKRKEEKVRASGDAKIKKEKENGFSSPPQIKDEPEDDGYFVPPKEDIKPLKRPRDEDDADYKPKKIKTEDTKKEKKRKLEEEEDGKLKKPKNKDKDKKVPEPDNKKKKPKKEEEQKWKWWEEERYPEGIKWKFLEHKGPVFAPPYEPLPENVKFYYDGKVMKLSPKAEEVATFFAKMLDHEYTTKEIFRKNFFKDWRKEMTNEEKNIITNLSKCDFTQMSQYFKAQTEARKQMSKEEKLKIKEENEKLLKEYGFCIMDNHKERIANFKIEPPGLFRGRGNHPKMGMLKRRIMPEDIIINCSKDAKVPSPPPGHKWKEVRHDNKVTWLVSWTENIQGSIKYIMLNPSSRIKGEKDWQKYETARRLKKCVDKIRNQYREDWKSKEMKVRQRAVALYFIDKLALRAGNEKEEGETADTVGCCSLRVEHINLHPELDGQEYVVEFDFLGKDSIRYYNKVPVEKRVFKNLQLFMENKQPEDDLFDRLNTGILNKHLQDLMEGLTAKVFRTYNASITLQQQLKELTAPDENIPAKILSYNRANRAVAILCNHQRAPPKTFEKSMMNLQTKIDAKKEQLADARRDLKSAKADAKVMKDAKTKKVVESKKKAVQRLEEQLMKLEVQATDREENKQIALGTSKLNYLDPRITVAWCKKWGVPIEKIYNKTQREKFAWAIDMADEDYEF
Nature of the assay: Inhibition of human recombinant topoisomerase 1 assessed as DNA plasmid relaxation after 30 mins. The procedure, abridged: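 Supercoiled pBR322 DNA (200 ng) with purified topo I in 20 mM Tris–HCl pH 7.6, 150 mM KCl, 5 mM MgCl2, 0.1 mM EDTA, 0.1 mM DTT, 0.5 µg/ml BSA. Compound at 1, 10, 50 µM, 30 min at 37 °C. Stopped with SDS/proteinase K at 42 °C for 45 min. Run on 0.8% agarose, ethidium bromide stained.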

Assay [3] has as its target T1, DNA topoisomerase 1 (Homo sapiens). Nature of the assay: Effect on stabilization of human recombinant topoisomerase 1-mediated DNA cleavage after 30 mins. A digest of the protocol: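 3'-end-labelled 751-bp BamHI–EcoRI SV40 DNA fragment (20,000 cpm/sample) with 640 ng full-length human recombinant topo I. Buffer: 10 mM Tris–HCl pH 7.6, 150 mM KCl, 5 mM MgCl2, 15 µg/ml BSA, 0.1 mM DTT. Drug at 1, 10, 50 µM, 30 min at 37 °C. Stopped with 0.5% SDS/0.3 mg/ml proteinase K, 45 min at 42 °C. Denaturing 8% polyacrylamide gel.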

For the compound `Cc1cc(=O)c2c(O)cc3c(c2o1)C(=O)c1c(O)cc(O)cc1C3=O` [TOPOPYRONE C], the IC50 in assay [1] was determined as 29.5 µM. That is a double-digit micromolar value.

For `Cc1oc2c3c(ccc2c(=O)c1Br)C(=O)c1cccc(O)c1C3=O`, in assay [1], the IC50 was determined as 6.5 µM.

With `Cc1cc(=O)c2ccc3c(c2o1)C(=O)c1c(O)ccc([N+](=O)[O-])c1C3=O`, 9.1 µM corresponded to half-maximal inhibition in assay [1] (IC50).

On to `COc1cccc2c1C(=O)c1c(ccc3c(=O)cc(-c4ccccc4)oc13)C2=O`, for which the IC50 in assay [1] was greater than 100 µM.

Take `Cc1oc2c3c(ccc2c(=O)c1Br)C(=O)c1ccc(Br)c(O)c1C3=O`: the outcome in assay [2] was inactive. For the same compound, the IC50 in assay [1] turned out to be 4.95 µM.

The compound `O=C1c2cccc(O)c2C(=O)c2c1ccc1c(=O)cc(-c3ccccc3)oc21` showed an IC50 in assay [1] of 7.06 µM. This counts as single-digit micromolar.

For `COc1cccc2c1C(=O)c1c(O)cccc1C2=O`, in assay [1], the IC50 was greater than 100 µM. Besides, the outcome in assay [3] was Active.

For the compound `COc1cc(OC)c2c(c1)C(=O)c1cc(OC)c3c(=O)cc(C)oc3c1C2=O`, the IC50 in assay [1] was greater than 100 µM.

In assay [1], `Cc1cc(=O)c2ccc3c(c2o1)C(=O)c1c(OCCN(C)C)cccc1C3=O` had a half-maximal inhibitory concentration (IC50) of 7.15 µM.

Turning to `COc1cccc2c1C(=O)c1c(O)ccc([N+](=O)[O-])c1C2=O`, in assay [1], half-maximal inhibition (IC50) was put at 160 µM. Further, the outcome in assay [3] was Active.

As for `CC[C@@]1(O)C(=O)OCc2c1cc1n(c2=O)Cc2cc3c(CN(C)C)c(O)ccc3nc2-1` [TOPOTECAN], in assay [1], the midpoint of inhibition, the IC50, lay at 1.18 µM.

On to `COc1cccc2c1C(=O)c1c(ccc3c(=O)cc(C)oc13)C2=O`, for which, in assay [1], the IC50 is greater than 260 µM.

On to `Cc1cc(=O)c2ccc3c(c2o1)C(=O)c1c(O)cccc1C3=O`, for which, in assay [2], the result was inactive. The compound further gave a 50% inhibitory concentration (IC50) in assay [1] of 5.5 µM. The result in assay [3] was Active.

Regarding `COc1cccc2c1C(=O)c1c(OCCN(C)C)cccc1C2=O`, in assay [1], the IC50 is greater than 100 µM. Besides, the result in assay [3] was Active.
